ChEMBL document CHEMBL3763157, “Synthesis and biological evaluation of novel orally available 1-phenyl-6-aminouracils containing dimethyldihydrobenzofuranol structure for the treatment of allergic skin diseases” (Bioorg Med Chem Lett, 2016)
In brackets after ≈: the same amount, converted by molar mass. Activity calls are given as the source filed them. The rule behind the calls is not given here.

Tests used:
Mus musculus [1] = experiment: Antiinflammatory activity in ICR mouse assessed as inhibition of picryl chloride-induced contact hypersensitivity reaction administered topically on left ear after 24 hrs; assay type: functional
Method in brief: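 Mice sensitized with picryl chloride; test agent applied topically at 0.1 mg/ear in acetone. Percent inhibition is the drug-treated group's percent response relative to the control group, n = 5, reported as the mean of 5 animals.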

[2] = Antioxidant activity assessed as suppression of H2O2/DETAPAC-Fe2+-mediated hydroxyl radical formation by measuring oxidation of dihydrorhodamine after 5 mins by fluorescence assay; assay type: physicochemical
[3] = Antioxidant activity assessed as suppression of H2O2/cobalt2+-mediated hydroxyl radical formation by luminol-based […] assay; assay type: physicochemical
Liver microsome [4] = experiment: Metabolic stability in rat liver microsomal fraction assessed per mg of protein; assay type: ADME; details: microsomes
Method in brief: (§1)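 Metabolic stability measured in human or rat liver microsomal fraction. Reported as mL/min/mg protein.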

[5] = Clearance in mouse at 1 mg/kg, iv; assay type: ADME, organism-based; details: in vivo
Method in brief: (§2)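 Mouse plasma PK after a single 1 mg/kg iv injection. Clearance (mL/min/kg) and steady-state volume of distribution (L/kg) derived from the plasma concentration profile.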

[6] = Solubility of the compound in phosphate buffer solution at pH 7.4; assay type: physicochemical
Method in brief: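 Solubility taken as the amount dissolved in phosphate buffer solution at pH 7.4, in […].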

[7] = biological target: Dual specificity mitogen-activated protein kinase kinase; MEK1/2 (Homo sapiens) (UniProt P36507+Q02750); experiment: Inhibition of MEK1/2 (unknown origin); assay type: protein assay
[8] = AUC in mouse at 10 mg/kg, po; assay type: ADME, organism-based; details: in vivo
Method in brief: (§3)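 Mouse pharmacokinetic study with single dosing, intravenous at 1 mg/kg or oral at 10 mg/kg. Plasma drug concentrations were measured, and AUC was taken from the plasma concentration curve. The same study also gave CL and Vdss (iv), Cmax (po) and oral bioavailability.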

Mus musculus [9] = experiment: Antiinflammatory activity in po dosed mouse assessed as inhibition of picryl chloride-induced contact hypersensitivity reaction administered 30 mins prior to picryl chloride challenge; assay type: functional, organism-based
Method in brief: (§4)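 Mice sensitized with picryl chloride one week before the study. Oral dose given 30 min before picryl chloride challenge. Data are mean ± SEM, n = 5/group, analysed by Dunnett's test.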

Mus musculus [10] = experiment: Antipruritic activity in mouse assessed as inhibition of substance P-induced pruritus at 10 mg/kg administered 30 mins prior to substance P challenge measured over 60 mins; assay type: functional, organism-based
Method in brief: (§5)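 Oral dose given 30 min before substance P challenge. Scratches counted over 60 min. Data are mean ± SEM, n = 7–8/group, analysed by Dunnett's test.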

[11] = AUC in mouse at 1 mg/kg, iv; assay type: ADME, organism-based; details: in vivo; method in brief: as §3
[12] = Oral bioavailability in mouse at 10 mg/kg; assay type: ADME, organism-based; details: in vivo
Method in brief: (§6)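 Mouse plasma PK after 10 mg/kg oral dosing. Cmax in ng/mL. Bioavailability derived from oral AUC compared with AUC after a 1 mg/kg iv dose.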

[13] = Cmax in mouse at 10 mg/kg, po; assay type: ADME, organism-based; set-up: dose 10 mg/kg, route oral; details: in vivo; method in brief: as §6
[14] = Volume of distribution at steady state in mouse at 1 mg/kg, iv; assay type: ADME, organism-based; details: in vivo, read-out: Vdss; method in brief: as §2
[15] = Apparent permeability in human Caco2 cells; assay type: ADME, cell-based; details: Caco-2
Method in brief: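 Caco-2 monolayer permeability reported as apparent permeability (Papp), in units of 10^-6 cm/s.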

Liver microsome [16] = experiment: Metabolic stability in human liver microsomal fraction assessed per mg of protein; assay type: ADME; details: microsomes; method in brief: as §1
Mus musculus [17] = experiment: Antipruritic activity in mouse assessed as inhibition of substance P-induced pruritus at 30 mg/kg administered 30 mins prior to substance P challenge measured over 60 mins; assay type: functional, organism-based; method in brief: as §5
Mus musculus [18] = experiment: Antiinflammatory activity in mouse assessed as inhibition of picryl chloride-induced contact hypersensitivity reaction at 10 mg/kg, po administered 30 mins prior to picryl chloride challenge; assay type: functional, organism-based; method in brief: as §4

Sequence of Dual specificity mitogen-activated protein kinase kinase; MEK1/2 (Homo sapiens) (P36507 whole entry, looked up): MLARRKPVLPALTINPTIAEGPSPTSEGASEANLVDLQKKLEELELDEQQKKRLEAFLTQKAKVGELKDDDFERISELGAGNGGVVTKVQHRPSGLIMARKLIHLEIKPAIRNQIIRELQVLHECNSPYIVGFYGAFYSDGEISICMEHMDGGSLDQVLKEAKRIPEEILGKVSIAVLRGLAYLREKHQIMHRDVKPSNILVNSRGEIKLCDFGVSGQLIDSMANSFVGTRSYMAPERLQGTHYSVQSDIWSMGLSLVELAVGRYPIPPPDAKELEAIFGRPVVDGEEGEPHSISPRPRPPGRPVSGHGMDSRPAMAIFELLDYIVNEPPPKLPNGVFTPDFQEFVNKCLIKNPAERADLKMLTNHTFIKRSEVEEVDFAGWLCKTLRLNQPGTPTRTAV
Sequence of Dual specificity mitogen-activated protein kinase kinase; MEK1/2 (Homo sapiens) (Q02750 whole entry, looked up): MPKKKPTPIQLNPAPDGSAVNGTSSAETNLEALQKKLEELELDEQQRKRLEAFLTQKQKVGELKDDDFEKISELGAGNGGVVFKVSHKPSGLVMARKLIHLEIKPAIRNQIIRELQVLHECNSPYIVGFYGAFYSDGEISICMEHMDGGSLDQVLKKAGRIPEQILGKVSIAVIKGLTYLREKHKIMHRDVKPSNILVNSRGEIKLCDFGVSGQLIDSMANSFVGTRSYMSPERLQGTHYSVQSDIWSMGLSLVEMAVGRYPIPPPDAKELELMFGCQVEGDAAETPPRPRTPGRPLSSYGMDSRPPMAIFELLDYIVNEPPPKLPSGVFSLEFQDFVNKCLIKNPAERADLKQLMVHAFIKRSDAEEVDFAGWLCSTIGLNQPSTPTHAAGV

Cc1cc(C)cc(-n2c(N)c(NC(=O)c3c(C)c(O)c(C)c4c3OC(C)(C)C4)c(=O)n(C)c2=O)c1
inhibition (INH) (Mus musculus [1]): 15%

Cc1ccc(-n2c(N)c(NC(=O)c3c(C)c(O)c(C)c4c3OC(C)(C)C4)c(=O)n(C)c2=O)cc1
inhibition (INH) (Mus musculus [1]): 30%

CCOc1cccc(-n2c(N)c(NC(=O)c3c(C)c(O)c(C)c4c3OC(C)(C)C4)c(=O)n(C)c2=O)c1
inhibition (INH) (Mus musculus [1]): 16%

Cc1c(C)c2c(c(C)c1O)CC[C@@](C)(C(=O)Nc1c(N)n(-c3ccccc3)c(=O)n(C)c1=O)O2
IC50 [2]: 44 µM | IC50 [3]: 12.1 µM

O=C1O[C@H]([C@@H](O)CO)C(O)=C1O [ASCORBIC ACID]
IC50 [2]: 54 µM | IC50 [3]: 82 µM

Cc1ccc(-n2c(N)c(NC(=O)c3c(C)c(O)c(C)c4c3OC(C)(C)C4)c(=O)n(C)c2=O)cc1C
inhibition (INH) (Mus musculus [1]): 45%

C=CC[C@@H]1/C=C(\C)C[C@H](C)C[C@H](OC)[C@H]2O[C@@](O)(C(=O)C(=O)N3CCCC[C@H]3C(=O)O[C@H](/C(C)=C/[C@@H]3CC[C@@H](O)[C@H](OC)C3)[C@H](C)[C@@H](O)CC1=O)[C@H](C)C[C@@H]2OC [TACROLIMUS ANHYDROUS]
inhibition (INH) (Mus musculus [1]): 53%

CCc1cccc(-n2c(N)c(NC(=O)c3c(C)c(O)c(C)c4c3OC(C)(C)C4)c(=O)n(C)c2=O)c1
inhibition (INH) (Mus musculus [1]): 14%

Cc1c(O)c(C)c(C(=O)Nc2c(N)n(-c3cccc(C(=O)O)c3)c(=O)n(C)c2=O)c2c1CC(C)(C)O2
inhibition (INH) (Mus musculus [1]): 9%

Cc1cccc(-n2c(N)c(NC(=O)c3c(C)c(O)c(C)c4c3OC(C)(C)C4)c(=O)n(C)c2=O)c1
Stability (Liver microsome [4]): < 0.01 mL/min/mg | clearance [5]: 18 mL/min/kg | solubility [6]: 21 µg/mL (≈ 45.2 µM) | IC50 [3]: 8.6 µM | inhibition [7]: Active | AUC [8]: 1100 ng·h/mL | inhibition (Mus musculus [9]): Dose-dependent effect | inhibition (Mus musculus [10]): Active | AUC [11]: 927 ng·h/mL | bioavailability [12]: 12% | Cmax [13]: 511 ng/mL | Vd [14]: 1 L/kg | Papp [15]: 14 ×10⁻⁶ cm/s | Stability (Liver microsome [16]): 0.019 mL/min/mg | inhibition (INH) (Mus musculus [1]): 52%

O=c1[nH]c2ccccc2n1CCCN1CCN(C(c2ccccc2)c2ccccc2)CC1
inhibition (Mus musculus [17]): Active

Cc1c(C)c2c(c(C)c1O)CCC(C)(C(=O)O)O2 (stereo unspecified) [TROLOX]
IC50 [2]: 24 µM | IC50 [3]: 9.7 µM

Cc1c(O)c(C)c(C(=O)Nc2c(N)n(-c3cccc(F)c3)c(=O)n(C)c2=O)c2c1CC(C)(C)O2
inhibition (INH) (Mus musculus [1]): 10%

C[C@]12C=CC(=O)C=C1CC[C@@H]1[C@@H]2[C@@H](O)C[C@@]2(C)[C@H]1CC[C@]2(O)C(=O)CO
inhibition (Mus musculus [18]): Active
